Columns and labels:
[1] = test system: LoxA; assay: LoxA substrate preference; assay type: biochemical, Pseudomonas aeruginosa; settings: initial rate at 10 μM substrate, pH 7.0, relative to AA
In short: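 His6-tagged LoxA was expressed in E. coli BL21(DE3), purified on Ni-NTA, and dosed by iron content. About 7 nM enzyme started each reaction. Each fatty acid substrate was C18 HPLC-purified and used at 10 μM in 25 mM HEPES pH 7.0 without Triton X-100. Initial rate of conjugated diene formation was followed at 234 nm (ε 25000 M−1cm−1) and expressed relative to the AA rate.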

[2] = test system: LoxA; assay: LoxA secondary product profile; assay type: biochemical, Pseudomonas aeruginosa; settings: 10 μM substrate; for times slower relative to the Kcat with AA: pH 7.0
[3] = test system: LoxA; assay type: biochemical, Pseudomonas aeruginosa; settings: for Kcat / Km: substrate of LoxA, 25 mM HEPES pH 7.0
[4] = test system: P. aeruginosa biofilm growth on human airway epithelial cells; assay: Biotic biofilm assay on airway epithelial cells; assay type: cell-based, Pseudomonas aeruginosa; settings: recombinant protein delivered to airway epithelial cells
In short: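 16HBE human bronchial epithelial cells were seeded at 7.4×10^4 per 6.5 mm transwell and polarized at air-liquid interface for 7 days. Cells were rinsed in MEM, and washed bacteria (wild-type PAO1 or loxA::Tn) were added at MOI 25–30. After 1 h, apical medium was replaced with MEM + 0.4% L-arginine for 5 h at 37 °C. Recombinant LoxA was added apically in MEM at increasing doses. Biofilms were released with 0.1% Triton X-100 and serially diluted for CFU/ml. Three experiments were run.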

[5] = test system: P. aeruginosa biofilm growth; assay: Abiotic microtiter biofilm assay; assay type: cell-based, Pseudomonas aeruginosa; settings: 1 μg LoxA protein added to loxA mutant or wild-type bacteria
In short: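 Wild-type PAO1 and loxA::Tn strains were grown overnight in Luria broth at 37 °C with 225 rpm shaking. Cultures were diluted 1:30 in minimal essential medium in 96-well plates, with or without 1 μg recombinant LoxA protein. Plates were incubated 24 h at 37 °C without agitation. Medium was removed, biofilms were washed and stained with crystal violet, and growth was read as absorbance at 550 nm.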

What does the source list for `CCCCC/C=C\C/C=C\C/C=C\C/C=C\CCCC(=O)O` [AA, arachidonic acid]?
% AA Rate (10 μM) [1]: 100%; Relative Kcat ([2]; Kcat of LoxA with AA set to 1, unitless): 1

`CCCCC/C=C\C/C=C\C/C=C\C=C\[C@@H](O)CCCC(=O)O` [5-HETE] was tested. Which “times slower relative to the Kcat with AA” value [2] did it give?
The value was 100,000 times.

How did the “times slower relative to the Kcat with AA” value [2] turn out when `CCCCCC=CCC=CCC=CC=CC(CCCC(=O)O)OO` (centres unmarked) [5-HpETE, 5-hydroperoxyeicosatetraenoic acid] was run?
Its value is 100,000 times.

For `CCCCC/C=C\C/C=C\CCCCCCCC(=O)O` [LA, linoleic acid], which “% AA Rate (10 μM)” value [1] is on record?
The value was 72(10) %.

What about the “KIE for Kcat” value ([3]; noncompetitive, LA versus perdeuterated LA) of the same molecule?
The value was 32 +/− 6.

What about the Kcat [3] of the same molecule?
Its Kcat is 28 (2) s^−1.

What about the Km [3] of the same molecule?
Its Km is 7 µM.

Which results are given for `CCCCC/C=C\C/C=C\CCCCCCCC(=O)O` [d31-LA]?
Kcat [3]: 0.9 (0.1) s^−1; Km [3]: 100 µM

For `CCCCCC(/C=C/C=C\C/C=C\C/C=C\CCCC(=O)O)OO` (centres unmarked) [15-HpETE, 15-hydroperoxyeicosatetraenoic acid], which “times slower relative to the Kcat with AA” value [2] is on record?
The value was 10,000 times.

`CCCCC[C@H](O)/C=C/C=C\C/C=C\C/C=C\CCCC(=O)O` [15-HETE] was tested. Which “times slower relative to the Kcat with AA” value [2] did it give?
Its value is 100,000 times.

B1: LoxA protein: purified recombinant P. aeruginosa 15-lipoxygenase added to biofilm assays (protein, UniProt Q9I4G8 20-685, looked up)
Lipoxygenase LoxA: NDSIFFSPLKYLGAEQQRSIDASRSLLDNLIPPSLPQYDNLAGKLARRAVLTSKKLVYVWTENFGNVKGVPMARSVPLGELPNVDWLLKTAGVIVELIVNFVASLPASAAAQFERIATGLSGDLEAARQVHEALLEEAKNDPAAAGSLLLRFTELQTRVIAILTRVGLLVDDILKSASNLVTQRGQGDGLNRFRAVFGTLRLPEVADSFRDDEAFAYWRVAGPNPLLIRRVDALPANFPLGEEQFRRVMGADDSLLEAAASRRLYLLDYAELGKLAPSGAVDKLLTGTGFAYAPIALFALGKDRARLLPVAIQCGQDPATHPMFVRPAESESDLYWGWQMAKTVVQVAEENYHEMFVHLAQTHLVSEAFCLATQRTLAPSHPLHVLLAPHFEGTLFINEGAARILLPSAGFIDVMFAAPIQDTQATAGGNRLGFDFYRGMLPESLKARNVDDPLALPDYPYRDDGLLVWNAIRQWAADYVAVYYASDGDVTADVELAAWVGEVIGSGKVAGFRPITGRSQLVEVLTMVIFTASAQHAAVNFPQPSMMTYAPAICAMSAAPAPDSPSGKSEADWLKMMPPTLVALEKVNIYHLLGSVYHGRLGDYRQTGFPYAPVFSDRRVTASGGPLERFQARLKEVEATIRTRNQARRRPYEYLLPSRIPASTNI
Which “effect on biotic biofilm growth of loxA transposon mutant” value [4] does the source give for B1 here?
Its value is “This decrease could be complemented”.

And the “effect on abiotic biofilm growth” value [5]?
The value was “did not alter biofilm growth”.

Reference: publication PMC7249612 (Biochemistry, 2016)
